Activity calls are given as the source filed them. No cut-off for these calls is given here.
How the values were obtained:
P388 [1] = assay: Displacement of L-[3H]-fucose from glycoprotein in mouse P388 cells at 10^-4 to 10^-3 M incubated for 2 hrs prior to radioligand addition measured after 30 mins by scintillation spectrometric analysis; assay type: cell-based
How it was run: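 P388 cells grown to midlog phase (4 × 10^5 cells/mL) in Fischer's medium plus 10% horse serum, then resuspended in fresh medium at 5 × 10^6 cells/mL. Preincubated 2 h at 37 °C with shaking with compound at 10^-4 or 10^-3 M. L-[3H]fucose and [14C]glucosamine (nonspecific control) then added for 30 min. Stopped with cold 10% TCA; pellets washed, lipid-extracted, hydrolyzed in 0.5 N NaOH at 85 °C; scintillation counting.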

P388 [2] = assay: Cytotoxicity against mouse P388 cells assessed as growth inhibition at 5x10'-4 M after 72 hrs by Coulter counting analysis relative to control; assay type: functional; settings: P388, 72 h, read-out: GI
How it was run: (§1)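 P388 leukemia cells seeded at 1.1 × 10^4 cells/mL in Fischer's medium with 10% horse serum. Compound dissolved in 0.9% NaCl, with or without 3% Me2SO, at ten times final concentration, filter-sterilized, and added at one-tenth volume. Incubation at 37 °C under 5% CO2; cell numbers counted in triplicate by electronic particle counter after 72 h.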

P388 [3] = assay: Cytotoxicity against mouse P388 cells assessed as growth inhibition at 1x10'-5 M after 72 hrs by Coulter counting analysis relative to control; assay type: functional; settings: P388, 72 h, read-out: GI; how it was run: as §1
P388 [4] = assay: Cytotoxicity against mouse P388 cells assessed as growth inhibition at 1x10'-3 M after 72 hrs by Coulter counting analysis relative to control; assay type: functional; settings: P388, 72 h, read-out: GI; how it was run: as §1
P388 [5] = assay: Cytotoxicity against mouse P388 cells assessed as growth inhibition at 1x10'-4 M after 72 hrs by Coulter counting analysis relative to control; assay type: functional; settings: P388, 72 h, read-out: GI; how it was run: as §1
P388 [6] = assay: Cytotoxicity against mouse P388 cells assessed as growth inhibition at 2.5x10'-4 M after 72 hrs by Coulter counting analysis relative to control; assay type: functional; settings: P388, 72 h, read-out: GI; how it was run: as §1

SMILES: Cc1ccc(S(=O)(=O)OC[C@@H]2OC(O)[C@@H](O)[C@H](O)[C@@H]2O)cc1 (stereo not given in full)
- inhibition (P388 [1]): inactive
- inhibition of growth at 500 µM (P388 [2]): 94%
- inhibition of growth at 10 µM (P388 [3]): 14%
- inhibition of growth at 1000 µM (P388 [4]): 96%
- inhibition of growth at 100 µM (P388 [5]): 25%

SMILES: OC1O[C@@H](CF)[C@@H](O)[C@@H](O)[C@@H]1O (stereo not given in full)
- inhibition (P388 [1]): inactive
- inhibition of growth at 10 µM (P388 [3]): 3%
- inhibition of growth at 1000 µM (P388 [4]): 8%
- inhibition of growth at 100 µM (P388 [5]): 10%

SMILES: O=C(NC[C@@H]1OC(O)[C@@H](O)[C@H](O)[C@@H]1O)C(F)(F)F (stereo not given in full)
- inhibition (P388 [1]): inactive
- inhibition of growth at 10 µM (P388 [3]): 7%
- inhibition of growth at 1000 µM (P388 [4]): 36%
- inhibition of growth at 100 µM (P388 [5]): 14%

SMILES: CS(=O)(=O)OC[C@@H]1OC(O)[C@@H](O)[C@H](O)[C@@H]1O (stereo not given in full)
- inhibition (P388 [1]): inactive
- inhibition of growth at 500 µM (P388 [2]): 86%
- inhibition of growth at 1000 µM (P388 [4]): 96%
- inhibition of growth at 100 µM (P388 [5]): 56%

SMILES: [N-]=[N+]=NC[C@@H]1OC(O)[C@@H](O)[C@H](O)[C@@H]1O (stereo not given in full)
- inhibition (P388 [1]): inactive
- inhibition of growth at 10 µM (P388 [3]): 7%
- inhibition of growth at 1000 µM (P388 [4]): 20%
- inhibition of growth at 100 µM (P388 [5]): 12%

SMILES: COC[C@@H]1OC(O)[C@@H](O)[C@H](O)[C@@H]1O (stereo not given in full)
- inhibition (P388 [1]): inactive
- inhibition of growth at 10 µM (P388 [3]): 12%
- inhibition of growth at 1000 µM (P388 [4]): 73%
- inhibition of growth at 100 µM (P388 [5]): 16%

SMILES: O=S(=O)(OC[C@@H]1OC(O)[C@@H](O)[C@H](O)[C@@H]1O)c1ccccc1 (stereo not given in full)
- inhibition (P388 [1]): inactive
- inhibition of growth at 500 µM (P388 [2]): 95%
- inhibition of growth at 1000 µM (P388 [4]): 97%
- inhibition of growth at 100 µM (P388 [5]): 52%

SMILES: OC1O[C@@H](COCc2ccccc2)[C@@H](O)[C@@H](O)[C@@H]1O (stereo not given in full)
- inhibition (P388 [1]): inactive
- inhibition of growth at 500 µM (P388 [2]): 21%
- inhibition of growth at 1000 µM (P388 [4]): 26%
- inhibition of growth at 100 µM (P388 [5]): 17%

SMILES: CCOC[C@@H]1OC(O)[C@@H](O)[C@H](O)[C@@H]1O (stereo not given in full)
- inhibition (P388 [1]): inactive
- inhibition of growth at 500 µM (P388 [2]): 31%
- inhibition of growth at 1000 µM (P388 [4]): 23%
- inhibition of growth at 100 µM (P388 [5]): 25%

SMILES: OC1O[C@@H](CI)[C@@H](O)[C@@H](O)[C@@H]1O (stereo not given in full)
- inhibition (P388 [1]): inactive
- inhibition of growth at 500 µM (P388 [2]): 71%
- inhibition of growth at 1000 µM (P388 [4]): 91%
- inhibition of growth at 100 µM (P388 [5]): 44%

SMILES: CC[C@@H]1OC(O)[C@@H](O)[C@H](O)[C@@H]1O (stereo not given in full)
- inhibition (P388 [1]): inactive
- inhibition of growth at 1000 µM (P388 [4]): 2%

SMILES: OC1O[C@@H](C(F)F)[C@@H](O)[C@@H](O)[C@@H]1O (stereo not given in full)
- inhibition (P388 [1]): inactive
- inhibition of growth at 500 µM (P388 [2]): 0%
- inhibition of growth at 1000 µM (P388 [4]): 0%
- inhibition of growth at 100 µM (P388 [5]): 0%

SMILES: CC(=O)O[C@@H]1O[C@@H](C(F)F)[C@@H](OC(C)=O)[C@@H](OC(C)=O)[C@@H]1OC(C)=O
- inhibition of growth at 250 µM (P388 [6]): 89%

SMILES: OC1O[C@@H](CBr)[C@@H](O)[C@@H](O)[C@@H]1O (stereo not given in full)
- inhibition (P388 [1]): inactive
- inhibition of growth at 500 µM (P388 [2]): 87%
- inhibition of growth at 1000 µM (P388 [4]): 97%
- inhibition of growth at 100 µM (P388 [5]): 33%

SMILES: OC1O[C@@H](CCl)[C@@H](O)[C@@H](O)[C@@H]1O (stereo not given in full)
- inhibition (P388 [1]): inactive
- inhibition of growth at 10 µM (P388 [3]): 10%
- inhibition of growth at 1000 µM (P388 [4]): 15%
- inhibition of growth at 100 µM (P388 [5]): 10%

SMILES: CC(=O)NC[C@@H]1OC(O)[C@@H](O)[C@H](O)[C@@H]1O (stereo not given in full)
- inhibition (P388 [1]): inactive
- inhibition of growth at 10 µM (P388 [3]): 15%
- inhibition of growth at 1000 µM (P388 [4]): 16%
- inhibition of growth at 100 µM (P388 [5]): 9%

— ChEMBL document CHEMBL3244048, “Synthesis and biological activity of potential antimetabolites of L-fucose” (1979)
